# Assay results of several laboratories.
# Cell line: MOLT-4
# Effect on: cell growth or viability
Structure (SMILES),assay,conditions,IC50
O=C(NO)c1ccc(Cn2cnc3c(Nc4ccc(Cl)cc4)ncnc32)cc1,MTT,72 h,190 nM
Cc1nc(Nc2ncc(C(=O)Nc3c(C)cccc3Cl)s2)cc(N2CC[C@H](O)C2)n1,ATP luminescence,72 h,> 10000 nM
Cc1c(-c2ccc(N3CCc4cccc(C(=O)Nc5nc6ccccc6s5)c4C3)nc2C(=O)O)cnn1CC12CC3CC(C1)CC(C(=O)NCCCCCCCCCCCCNc1cccc4c1C(=O)N(C1CCC(=O)NC1=O)C4=O)(C3)C2 (centres unmarked),MTS,48 h,49.4 nM
O=C(CSc1nc2ccccc2s1)N/N=C/c1ccc(OCC(=O)Nc2cccc(Br)c2)cc1,MTS,72 h,> 100000 nM
COc1cccc2c1C(=O)c1c(O)c3c(c(O)c1C2=O)C[C@@](O)(C(=O)CO)C[C@@H]3O[C@H]1C[C@H](N)[C@H](O)[C@H](C)O1,,96 h,2.61 nM
Cc1ncsc1-c1ccc([C@H](C)NC(=O)[C@@H]2C[C@@H](O)CN2C(=O)[C@@H](NC(=O)CCCCCS(=O)(=O)NC(=O)c2nc(N3CCc4cccc(C(=O)Nc5nc6ccccc6s5)c4C3)ccc2-c2cnn(CC34CC5CC(CC(C5)C3)C4)c2C)C(C)(C)C)cc1,MTS,48 h,4 nM
O=C(NO)c1ccc(Cn2cnc3c(Nc4ccc(F)c(Cl)c4)ncnc32)cc1,MTT,72 h,660 nM
Cc1ncsc1-c1ccc([C@H](C)NC(=O)[C@@H]2C[C@@H](O)CN2C(=O)[C@@H](NC(=O)CCCCCCS(=O)(=O)NC(=O)c2nc(N3CCc4cccc(C(=O)Nc5nc6ccccc6s5)c4C3)ccc2-c2cnn(CC34CC5CC(CC(C5)C3)C4)c2C)C(C)(C)C)cc1,MTS,48 h,4.5 nM
COc1ccc(Nc2ncnc3c2ncn3Cc2ccc(C(=O)NO)cc2)cc1,MTT,72 h,460 nM
COc1cc([C@@H]2c3cc4c(cc3[C@@H](O[C@@H]3O[C@@H]5CO[C@@H](C)O[C@H]5[C@H](O)[C@H]3O)[C@H]3COC(=O)[C@H]23)OCO4)cc(OC)c1O,MTS,72 h,180 nM
CN1CCC(NC2CCc3[nH]c4c(C(N)=O)ccc(-c5ccccc5Cl)c4c3C2)CC1 (centres unmarked),,96 h,18.7 nM
COc1ccc(Nc2ncnc3c2ncn3Cc2ccc(C(=O)Nc3ccccc3N)cc2)cc1,MTT,72 h,610 nM
CCS(=O)(=O)NC(=O)c1nc(N2CCc3cccc(C(=O)Nc4nc5ccccc5s4)c3C2)ccc1-c1cnn(CC23CC4CC(CC(C4)C2)C3)c1C,MTS,48 h,5.1 nM
O=C(CSc1nc2ccccc2s1)N/N=C/c1ccc(OCC(=O)Nc2ccc(Br)cc2)cc1,MTS,72 h,> 100000 nM
